Drawing on ChEMBL document CHEMBL1150578, “Potent antiviral potamogetonyde and potamogetonol, new furanoid labdane diterpenes from Potamogeton malaianus” (J Nat Prod, 2001), this text covers MIC and IC50 for nine molecules.

Structures are written as SMILES. Values after ≈ are worked out from the molar mass of the structure shown. A value given as a limit tells only on which side of the number the result lay.

The test system of assay [1] is Mycobacterium tuberculosis. The assay is described as follows: Antimycobacterial activity against Mycobacterium tuberculosis H37Ra by microplate alamar blue assay. The format is functional. For orientation: The colour change of resazurin is a common sign of viable cells or microbes.
The test system of a further assay is Human alphaherpesvirus 1. Put plainly: Antiviral activity against HSV1 infected in african green monkey Vero cells after 72 hrs by SRB assay. The format is functional, organism-based. As to conditions: Human alphaherpesvirus 1, Vero. Summed up: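 HSV-1 (30 PFU) added to wells with test samples (final 20–50 µg/mL), then Vero cells plated at 1 × 10^5 cells/mL. Vero cells grown in MEM with 10% heat-inactivated FBS and antibiotics. Incubated 72 h at 37 °C, 5% CO2. Cells then fixed and stained, and OD read at 510 nm. Acyclovir was the reference.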

Another assay relates to KB. Put plainly: Cytotoxicity against human KB cells by SRB assay. The format is functional, cell-based. A general note: In SRB staining, fixed cells bind dye roughly in proportion to their protein.
The nature of assay [2]: Cytotoxicity against human BC cells by SRB assay. The format is functional, cell-based.
Another assay relates to Vero. Put plainly: Cytotoxicity against african green monkey Vero cells by SRB assay. The format is cell-based. To be noted: Chlorocebus sabaeus.
The nature of assay [3]: Cytotoxicity against Spodoptera frugiperda Sf9 cells after 24 hrs by MTT assay. The format is functional, cell-based. As to conditions: Sf9, 24 h. Summed up:
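Seeded 4 × 10^3 cells/well and left 48 h to attach. Exposed 24 h to 1:2 serial dilutions from 200 to 1.56 µg/mL (top dose in 1% DMSO) with penicillin/streptomycin. Then 24 h recovery in fresh medium. MTT 4 h, formazan dissolved in DMSO/glycine buffer pH 10.5, OD 570 nm. Four wells per point; IC50 by metabolic competence.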

Assay [4] in a line: Cytotoxicity against Aedes albopictus C6/36 cells after 24 hrs by MTT assay. The format is functional, cell-based. As to conditions: C6/36, 24 h. Summed up: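 C6/36 cells in MEM with 10% FCS and 1.1 g/L Na2CO3, at 28 °C, antibiotic-free stock. Seeded 1.6 × 10^4 cells/well and left 48 h to attach. Exposed 24 h to 1:2 serial dilutions from 200 to 1.56 µg/mL (top dose in 1% DMSO) with penicillin/streptomycin. Then 24 h recovery in fresh medium. MTT 4 h, formazan dissolved in DMSO/glycine buffer pH 10.5, OD 570 nm. Four wells per point; IC50 by metabolic competence.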
Background: Tetrazolium assays rely on reduction of a dye to a coloured formazan, in cell work by metabolically active cells.

With `NC[C@H]1O[C@H](O[C@H]2[C@H](O)[C@@H](O[C@H]3O[C@H](CO)[C@@H](O)[C@H](N)[C@H]3O)[C@H](N)C[C@@H]2N)[C@H](O)[C@@H](O)[C@@H]1O.O=S(=O)(O)O` [KANAMYCIN SULFATE], the lowest concentration to inhibit growth in assay [1] (MIC) was 2 µg/mL.
As for `Nc1nc2c(ncn2COCCO)c(=O)[nH]1` [ACYCLOVIR], half-maximal inhibition with Human alphaherpesvirus 1 (IC50) required 2 µg/mL (≈ 8.88 µM).
Regarding `C=C1CC[C@@H]2[C@@]3(C)CCC[C@@]2(C(=O)OC3)[C@@H]1CCc1ccoc1` [POTAMOGETONIN], in assay [1], the MIC (commonly the lowest concentration that inhibits growth of the organism) worked out at 100 µg/mL (≈ 318 µM). For the same molecule, the IC50 (as a rule, the concentration that inhibits the measured activity by half) in the assay with KB is over 20 µg/mL; in assay [2], over 20 µg/mL; in the assay on Human alphaherpesvirus 1, over 20 µg/mL; in the assay with Vero it was over 50 µg/mL; in assay [3] it was 15 µg/mL (≈ 47.7 µM); in assay [4], 22 µg/mL (≈ 70 µM).
Take `C=C1CC[C@@H]2[C@](C)(COC(C)=O)CCC[C@@]2(C=O)[C@@H]1CCc1ccoc1` [POTAMOGETONYDE]: in assay [1], the lowest concentration to inhibit growth (MIC) was 100 µg/mL (≈ 279 µM). For the same molecule, the IC50 with KB is over 20 µg/mL; in assay [2], over 20 µg/mL; with Human alphaherpesvirus 1, 8 µg/mL (≈ 22.3 µM); in the assay on Vero it was 31 µg/mL (≈ 86.5 µM); in assay [3], 11 µg/mL (≈ 30.7 µM); in assay [4], 30 µg/mL (≈ 83.7 µM).
With `Cc1c2ccncc2c(C)c2c1[nH]c1ccccc12` [ELLIPTECINE], the IC50 stood at 0.1 µg/mL (≈ 0.406 µM) with KB, 0.1 µg/mL (≈ 0.406 µM) in assay [2] and 0.4 µg/mL (≈ 1.62 µM) with Vero.
With `CO[C@@]12[C@H](COC(N)=O)C3=C(C(=O)C(C)=C(N)C3=O)N1C[C@@H]1N[C@@H]12` [MITOMYCIN], the concentration for half-maximal inhibition (IC50) in assay [3] and in assay [4] was 3 µg/mL (≈ 8.97 µM) each time.
For `C=C1CC[C@@H]2[C@](C)(COC(C)=O)CCC[C@@]2(CO)[C@@H]1CCc1ccoc1` [POTAMOGETONOL], the MIC in assay [1] worked out at 50 µg/mL (≈ 139 µM). Further, the IC50 with KB was over 20 µg/mL; in assay [2], over 20 µg/mL; with Human alphaherpesvirus 1 it was 3 µg/mL (≈ 8.32 µM); with Vero, 28 µg/mL (≈ 77.7 µM); in assay [3], 23 µg/mL (≈ 63.8 µM); in assay [4], 43 µg/mL (≈ 119 µM).
`C=C1CC[C@@H]2[C@@]3(C)CCC[C@@]2(C(=O)OC3)[C@@H]1CC(=O)c1ccoc1` registered an MIC in assay [1] of 100 µg/mL (≈ 304 µM). Moreover, the IC50 was over 20 µg/mL in the assay with KB; over 20 µg/mL in assay [2]; over 20 µg/mL in the assay on Human alphaherpesvirus 1; over 50 µg/mL in the assay on Vero; 26 µg/mL (≈ 79.2 µM) in assay [3]; 72 µg/mL (≈ 219 µM) in assay [4].
As to `NNC(=O)c1ccncc1` [ISONIAZID], in assay [1], inhibition of growth (MIC) required 0.04 µg/mL (≈ 0.292 µM).
